# Key:
# [1] = tested on: Rattus norvegicus; experiment: Inhibition of mast cell degranulation was assessed in female albino rats at a dose of 42 umol/kg iv; type: functional
# [2] = tested on: Rattus norvegicus; experiment: Rat PCA Test(50% inhibition of spot areas)in the female albino rats after (ip) administration in 10% aqueous acacia gum; value ranges from 14-22; type: functional; settings: read-out: ID50 (the source's name)
# Outline: (§1)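 Female albino rats (200–250 g) received intradermal ventral injections of rat anti-egg-albumin antiserum; donors were raised with egg albumin im plus H. pertussis ip, and serum was taken at 12 days. 24 h later, compound was given ip in 10% acacia gum (10 mL/kg), 10 rats/group. Challenge 30 min later was iv 0.3% egg albumin plus 1% Evans blue. Blued areas were measured 30 min after challenge.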
# [3] = In vivo toxic effect was determined in mouse after intraperitoneal administration with 10% aqueous acacia gum; value ranges from 0.50-0.84; type: toxicity, organism-based; settings: ip
# Outline: (§2)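 Female albino mice (20-30 g), 10 animals per dose, dosed intraperitoneally with compound in solution or suspension; compounds tested as salts unless noted. Mortality was recorded over 7 days.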
# [4] = tested on: Rattus norvegicus; experiment: Inhibition of mast cell degranulation was assessed in female albino rats at a dose of 26 umol/kg iv; type: functional
# [5] = tested on: Cavia porcellus; experiment: Antibronchospatic activity determined by histamine stimulated bronchospasm inhibition in guinea pigs after(i.v.) administration; type: functional, Bronchiole
# Outline: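 Guinea pigs, Konzett–Rössler preparation. Bronchospasm was induced with histamine. Compound was given iv (1 mL/kg) 1 min before the agonist, dissolved in saline or saline with slight excess HCl or CH3SO3H (pH 3.5–4). Three doses were tested in duplicate, chosen to give 20–90% inhibition. ID75 was read graphically from log dose–response curves.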
# [6] = tested on: Rattus norvegicus; experiment: Rat PCA Test(50% inhibition of spot areas)in the female albino rats after (ip) administration in 10% aqueous acacia gum; value ranges from 34-42; type: functional; settings: read-out: ID50 (the source's name); outline: as §1
# [7] = In vivo toxic effect was determined in mouse after intraperitoneal administration with 10% aqueous acacia gum; value ranges from 0.61-0.99; type: toxicity, organism-based; settings: ip; outline: as §2
# [8] = In vivo toxic effect was determined in mouse after oral administration with 10% aqueous acacia gum; value ranges from 0.77-1.28; type: toxicity, organism-based
# Outline: (§3)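 Female albino mice, 20-30 g. Compound given orally as solution or suspension in 10% aqueous acacia gum, 10 animals per dose. Deaths recorded over 7 days.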
# [9] = In vivo toxic effect was determined in mouse after intraperitoneal administration with 10% aqueous acacia gum; value ranges from 0.27-0.50; type: toxicity, organism-based; settings: ip; outline: as §2
# [10] = In vivo toxic effect was determined in mouse after oral administration with 10% aqueous acacia gum; value ranges from 0.53-0.84; type: toxicity, organism-based
# [11] = tested on: Rattus norvegicus; experiment: Rat PCA Test(50% inhibition of spot areas)in the female albino rats after (ip) administration in 10% aqueous acacia gum;Value ranges from(44-250); type: functional; settings: read-out: ID50 (the source's name)
# Outline: (§4)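 Antiserum came from female rats given 1% egg albumin in 0.9% NaCl intramuscularly plus Haemophilus pertussis vaccine (2 × 10^10 organisms) intraperitoneally, and was collected 12 days later. Recipient rats (200-250 g) got it intradermally at a ventral site. After 24 h, groups of 10 received vehicle or compound ip. At 30 min they were challenged iv with 0.3% egg albumin plus 1% Evans blue. Blued skin areas were measured 30 min later.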
# [12] = tested on: Rattus norvegicus; experiment: Rat PCA Test(50% inhibition of spot areas)in the female albino rats after oral administration in 10% aqueous acacia gum; type: functional; settings: read-out: ID50 (the source's name)
# Outline: (§5)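 Female rats (200-250 g) were passively sensitized by ventral intradermal anti-egg-albumin antiserum. This was raised in rats by intramuscular 1% egg albumin plus ip H. pertussis vaccine, with serum taken at 12 days. After 24 h, groups of 10 were dosed orally with compound or vehicle (10 mL/kg). At 60 min, iv challenge used 0.3% egg albumin with 1% Evans blue. Blued areas were measured after 30 min.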
# [13] = In vivo toxicity in mouse after oral administration with 10% aqueous acacia gum; type: organism-based; outline: as §3
# [14] = tested on: Mus musculus; experiment: In vivo toxic effect was determined in mouse after intraperitoneal administration with 10% aqueous acacia gum; NA means poorly absorbed; type: toxicity, organism-based; settings: ip; outline: as §2
# [15] = tested on: Rattus norvegicus; experiment: Rat PCA Test(50% inhibition of spot areas)in the female albino rats after (ip) administration in 10% aqueous acacia gum; value ranges from 66-231; type: functional; settings: read-out: ID50 (the source's name); outline: as §1
# [16] = In vivo toxic effect was determined in mouse after intraperitoneal administration with 10% aqueous acacia gum; value ranges from 0.89-1.63; type: toxicity, organism-based; settings: ip; outline: as §2
# [17] = In vivo toxic effect was determined in mouse after oral administration with 10% aqueous acacia gum; value ranges from 1.19-2.07; type: toxicity, organism-based; outline: as §3
# [18] = tested on: Rattus norvegicus; experiment: Rat PCA Test(50% inhibition of spot areas)in the female albino rats after (ip) administration in 10% aqueous acacia gum; type: functional; settings: read-out: ID50 (the source's name); outline: as §1
# [19] = In vivo toxic effect was determined in mouse after intraperitoneal administration with 10% aqueous acacia gum; value ranges from 1.02-1.35; type: toxicity, organism-based; settings: ip; outline: as §2
# [20] = In vivo toxic effect was determined in mouse after oral administration with 10% aqueous acacia gum;Value ranges from(5.68-7.37); type: toxicity, organism-based; outline: as §3
# [21] = tested on: Rattus norvegicus; experiment: Inhibition of mast cell degranulation was assessed in female albino rats at a dose of 43 umol/kg iv; type: functional
# [22] = tested on: Rattus norvegicus; experiment: Rat PCA Test(50% inhibition of spot areas)in the female albino rats after (ip) administration in 10% aqueous acacia gum; value ranges from 96-124; type: functional; settings: read-out: ID50 (the source's name); outline: as §4
# [23] = tested on: Rattus norvegicus; experiment: Rat PCA Test(50% inhibition of spot areas)in the female albino rats after (ip) administration in 10% aqueous acacia gum; value ranges from 213-612; type: functional; settings: read-out: ID50 (the source's name); outline: as §1
# [24] = In vivo toxic effect was determined in mouse after intraperitoneal administration with 10% aqueous acacia gum; value ranges from 0.88-1.56; type: toxicity, organism-based; settings: ip; outline: as §2
# [25] = tested on: Rattus norvegicus; experiment: Inhibition of mast cell degranulation was assessed in female albino rats at a dose of 22 umol/kg iv; type: functional
# [26] = tested on: Rattus norvegicus; experiment: Rat PCA Test(50% inhibition of spot areas)in the female albino rats after (ip) administration in 10% aqueous acacia gum; value ranges from 23-40; type: functional; settings: read-out: ID50 (the source's name); outline: as §1
# [27] = tested on: Rattus norvegicus; experiment: Rat PCA Test(50% inhibition of spot areas)in the female albino rats after oral administration in 10% aqueous acacia gum; value ranges from 88-129; type: functional; settings: read-out: ID50 (the source's name); outline: as §5
# [28] = In vivo toxic effect was determined in mouse after intraperitoneal administration with 10% aqueous acacia gum; value ranges from 0.53-0.97; type: toxicity, organism-based; settings: ip; outline: as §2
# [29] = In vivo toxic effect was determined in mouse after oral administration with 10% aqueous acacia gum; value ranges from 0.66-1.27; type: toxicity, organism-based
# [30] = tested on: Rattus norvegicus; experiment: Inhibition of mast cell degranulation was assessed in female albino rats at a dose of 23 umol/kg iv; type: functional
# [31] = tested on: Rattus norvegicus; experiment: Rat PCA Test(50% inhibition of spot areas)in the female albino rats after (ip) administration in 10% aqueous acacia gum; value ranges from 42-79; type: functional; settings: read-out: ID50 (the source's name); outline: as §1
# [32] = tested on: Rattus norvegicus; experiment: Rat PCA Test(50% inhibition of spot areas)in the female albino rats after oral administration in 10% aqueous acacia gum; value ranges from 99-191; type: functional; settings: read-out: ID50 (the source's name); outline: as §5
# [33] = In vivo toxic effect was determined in mouse after oral administration with 10% aqueous acacia gum; value ranges from 1.75-2.99; type: toxicity, organism-based; outline: as §3
# [34] = In vivo toxic effect was determined in mouse after intraperitoneal administration with 10% aqueous acacia gum; value ranges from 0.30-0.61; type: toxicity, organism-based; settings: ip; outline: as §2
smiles,measurement,setting,value
Cc1cc(C)c(C)c(NC(=O)CCN2CCN(c3ccccn3)CC2)c1C.Cl.Cl,inhibition in vivo at 42 µmol/kg,[1],2%
same,ED50,[2],18 µmol/kg
same,LD50,[3],570 µmol/kg
CCOc1ccc(NC(=O)CCN2CCN(c3ccccn3)CC2)cc1.Cl.Cl,inhibition in vivo at 26 µmol/kg,[4],0%
same,ID75,[5],0.14 µM/kg
same,ED50,[6],37 µmol/kg
same,LD50,[7],690 µmol/kg
same,LD50,[8],920 µmol/kg
COc1cccc(N2CCN(CCC(=O)Nc3ccccc3N)CC2)n1.Cl.Cl,ID75,[5],108 µM/kg
same,LD50,[9],370 µmol/kg
same,LD50,[10],670 µmol/kg
Cl.Cl.NC(=O)c1ccc(NC(=O)CCN2CCN(c3ccccn3)CC2)cc1,ID75,[5],0.3 µM/kg
same,ED50,[11],124 µmol/kg
same,ED50,[12],> 212 µmol/kg
same,LD50,[13],> 6400 µmol/kg
same,LD50,[14],Not Active
CCC(=O)Nc1ccc(NC(=O)CCN2CCN(c3ccccn3)CC2)cc1.Cl.Cl,ID75,[5],0.23 µM/kg
same,ED50,[15],147 µmol/kg
same,LD50,[16],1050 µmol/kg
same,LD50,[17],1530 µmol/kg
COc1cccc(NC(=O)CCN2CCN(c3ccccn3)CC2)c1.Cl.Cl,ID75,[5],0.56 µM/kg
same,ED50,[18],> 118 µmol/kg
same,LD50,[19],1180 µmol/kg
same,LD50,[20],7100 µmol/kg
CNC(=O)Nc1ccc(NC(=O)CCN2CCN(c3ccccn3)CC2)cc1.Cl.Cl,inhibition in vivo at 43 µmol/kg,[21],0%
same,ID75,[5],0.29 µM/kg
same,ED50,[22],109 µmol/kg
same,ED50,[12],> 220 µmol/kg
same,LD50,[13],> 6500 µmol/kg
C=CCOC(=O)CCN1CCN(c2ccccn2)CC1.Cl.Cl,ED50,[23],330 µmol/kg
same,ED50,[12],11.5 µmol/kg
same,LD50,[13],> 8610 µmol/kg
same,LD50,[24],1030 µmol/kg
CCOC(=O)c1ccc(NC(=O)CCN2CCN(c3ccccn3)CC2)cc1.Cl.Cl,inhibition in vivo at 22 µmol/kg,[25],83%
same,ID75,[5],0.17 µM/kg
same,ED50,[26],30 µmol/kg
same,ED50,[27],107 µmol/kg
same,LD50,[28],660 µmol/kg
same,LD50,[29],920 µmol/kg
Cl.Cl.O=C(CCN1CCN(c2ccccn2)CC1)Nc1cccc([N+](=O)[O-])c1,inhibition in vivo at 23 µmol/kg,[30],87%
same,ID75,[5],0.37 µM/kg
same,ED50,[31],58 µmol/kg
same,ED50,[32],137 µmol/kg
same,LD50,[33],2070 µmol/kg
same,LD50,[34],420 µmol/kg

# Reference: ChEMBL document CHEMBL1123658, “1-(2-pyridinyl)piperazine derivatives with antianaphylactic, antibronchospastic, and mast cell stabilizing activities” (J Med Chem, 1987)
